The test system of assay [1] is Mus musculus. The assay is described as follows: Effect on survival of mice infected with methicillin resistant Staphylococcus aureus 1094 at 75 mg/kg twice at 15 and 135 min post injection. The assay is classed as functional, Swiss Webster. In outline:
(§1)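 Male Swiss-Webster mice were infected ip with 1×10⁷ CFU of log-phase MRSA 1094, grown in brain-heart infusion broth and given in 0.5 mL broth with 5% mucin. Doses in DCP vehicle were given iv by tail vein at 5 mL/kg. Survivors per treated group were counted at 72 h post-infection.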

In a further assay the test system is Escherichia coli. Put plainly: Antibacterial activity against Escherichia coli J53. The assay is classed as functional.
The subject of assay [2] is Mus musculus. The assay is described as follows: Effect on survival of mice after ip infection with Vancomycin resistant Enterococcus faecium VRE 700802 at 50 mg/kg twice at 15 and 195 min post injection. The assay is classed as functional, Swiss Webster. Particulars: route intraperitoneal.
For assay [3], the system named is DNA gyrase (Bacillus subtilis). The assay is described as follows: Inhibition of Bacillus subtilis gyrase activity.
Assay [4] relates to Mus musculus. Put plainly: Effect on survival of mice infected with Enterococcus faecalis 29212 at 50 mg/kg, 15 min post injection. It is filed as functional, Swiss Webster. In outline:
(§2)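 Male Swiss-Webster mice were infected ip with the organism grown in brain-heart infusion broth at 37 °C to log phase and washed. It was given in 0.5 mL broth with 5% mucin; CFU were estimated from OD600. Groups of 5 or 10 received iv tail-vein doses in DCP vehicle at 5 mL/kg. Survivors were counted at 72 h.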

For assay [5], the system named is Mus musculus. The assay is described as follows: Effect on survival of mice infected with Enterococcus faecalis 29212 at 50 mg/kg twice at 15 and 135 min post injection. The assay is classed as functional, Swiss Webster. In outline:
as §2

The subject of assay [6] is Mus musculus. Put plainly: Effect on survival of mice infected with methicillin resistant Staphylococcus aureus 1094 at 50 mg/kg twice at 15 and 135 min post injection. It is filed as functional, Swiss Webster. In outline:
as §1

The subject of assay [7] is Mus musculus. The assay is described as follows: Effect on survival of mice after ip infection with Vancomycin resistant Enterococcus faecium VRE 700802 at 100 mg/kg, 15 min post injection. It is filed as functional, Swiss Webster. Particulars: route intraperitoneal. In outline:
as §2

The subject of assay [8] is Mus musculus. Put plainly: Effect on survival of mice infected with Enterococcus faecalis 29212 at 75 mg/kg, 15 min post injection. The assay is classed as functional, Swiss Webster. In outline: as §2
The test system of assay [9] is Mus musculus. Put plainly: Effect on survival of mice infected with methicillin resistant Staphylococcus aureus 1094 at 25 mg/kg twice at 15 and 135 min post injection. The assay is classed as functional, Swiss Webster. In outline: as §1
In a further assay the test system is Enterococcus faecalis. Put plainly: Antibacterial activity against Enterococcus faecalis 29212. It is filed as functional.
In assay [10] the test system is Enterococcus faecium. Put plainly: Antibacterial activity against Vancomycin resistant Enterococcus faecium VRE 700802. The assay is classed as functional.
Assay [11] relates to Mus musculus. The assay is described as follows: Effect on survival of mice infected with Enterococcus faecalis 29212 at 25 mg/kg twice at 15 and 135 min post injection. The assay is classed as functional, Swiss Webster. An outline of the steps: as §2
The subject of assay [12] is Mus musculus. Put plainly: Effect on survival of mice after ip infection with Vancomycin resistant Enterococcus faecium VRE 700802 at 75 mg/kg twice at 15 and 135 min post injection. It is filed as functional, Swiss Webster. Particulars: route intraperitoneal.
Assay [13] deals with Mus musculus. The assay is described as follows: Effect on survival of mice infected with Enterococcus faecalis 29212 at 25 mg/kg, 15 min post injection. It is filed as functional, Swiss Webster. In outline:
as §2

Assay [14] deals with Enterococcus faecium. Put plainly: Antibacterial activity against Enterococcus faecium 19434. It is filed as functional.
For another assay, the system named is Staphylococcus aureus. Put plainly: Antibacterial activity against methicillin resistant Staphylococcus aureus MRSA 1094. The assay is classed as functional.
Assay [15] concerns Mus musculus. The assay is described as follows: Effect on survival of mice after ip infection with Vancomycin resistant Enterococcus faecium VRE 700802 at 50 mg/kg twice at 15 and 135 min post injection. The assay is classed as functional, Swiss Webster. In outline: as §2
Assay [16] concerns Mus musculus. The assay is described as follows: Effect on survival of mice after ip infection with Staphylococcus aureus Smith. The assay is classed as functional. An outline of the steps:
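Male Swiss-Webster mice (20–24 g) were given 10⁸ CFU of log-phase S. aureus Smith ip, grown in LB at 37 °C and washed in cold broth. A single iv tail-vein dose was given in DCP vehicle (10% DMA, 10% Cremophor EL in PBS, pH 9.5; 5 mL/kg) 15 min post-infection. Survival was scored at 72 h and ED50 derived.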

For assay [17], the system named is Mus musculus. The assay is described as follows: Effect on survival of mice after ip infection with Vancomycin resistant Enterococcus faecium VRE 700802 at 75 mg/kg twice at 15 and 195 min post injection. Particulars: route intraperitoneal. The assay is classed as functional, Swiss Webster. An outline of the steps:
as §2

Converted amounts (≈) assume the structure as drawn.

As usually defined, the MIC is the least concentration at which growth counts as inhibited. One may read the IC50 as the concentration at which inhibition is half-maximal. What is called ED50 is the dose at which the effect has come halfway, by size or by number of responders. A low value points to greater potency. `CCc1cc(Nc2cc(=O)n(CCCCN3CCN(c4c(F)cc5c(=O)c(C(=O)O)cn(C6CC6)c5c4F)CC3C)c(=O)[nH]2)ccc1C` (stereo not given): the Activity worked out at 55% in the assay on Mus musculus [1]; 0% in the assay with Mus musculus [2]; 40% in the assay on Mus musculus [4]; 80% in the assay on Mus musculus [5]; 0% in the assay on Mus musculus [6]; 10% in the assay on Mus musculus [7]. In addition, the Activity is listed as 80% with Mus musculus [8]; 5% in the assay with Mus musculus [9]; 40% in the assay with Mus musculus [11]; 0% in the assay with Mus musculus [12]; 13% in the assay with Mus musculus [13]; 10% with Mus musculus [15]. For the same compound, in the assay with Mus musculus [17], the Activity is reported as 45%. Moreover, the MIC in the assay on Escherichia coli was found to be 5 µg/mL (≈ 7.54 µM); with Enterococcus faecalis it was 1.25 µg/mL (≈ 1.89 µM); in the assay on Enterococcus faecium [10] it was 0.625 µg/mL (≈ 0.943 µM); in the assay with Enterococcus faecium [14] it was 1.25 µg/mL (≈ 1.89 µM); in the assay with Staphylococcus aureus it was 1.25 µg/mL (≈ 1.89 µM). For the same compound, the 50% inhibitory concentration (IC50) in assay [3] is 21.7 µg/mL (≈ 32.7 µM). In the assay with Mus musculus [16], this compound gave an ED50 of 15 mg/kg.

The record behind these values is ChEMBL document CHEMBL1138117, “Hybrid antibacterials. DNA polymerase-topoisomerase inhibitors” (J Med Chem, 2006).
